The source made the active and inactive calls. The calls are words filed in the database; no cut-off is given here.
Assays:
[1] = molecular target: Trypanothione reductase (Trypanosoma cruzi) (UniProt P28593); assay: Inhibition of Trypanosoma cruzi trypanothione reductase at 5 uM using 100 uM trypanothione disulfide as substrate by spectrophotometric method relative to control
Method in brief: (§1)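 TcTryR (about 2 nM) in 40 mM HEPES, 1 mM EDTA, pH 7.5, 100 µM NADPH; inhibitor at fixed 2 or 5 µM (screening range 1–5 µM) from DMSO stock; TS2 fixed at 40 or 100 µM; absorbance decrease monitored; percent inhibition versus DMSO control.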

[2] = test system: Trypanosoma brucei brucei; assay: Antitrypanosomal activity against Trypanosoma brucei brucei TC221 after 72 hrs by alamar blue assay; assay type: functional; conditions: TC221, 72 h
Method in brief: (§2)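 T. b. brucei TC221 bloodstream-form proliferation measured by alamarBlue (resazurin reduced to resorufin by living cells); 48 h and 72 h read-outs. IC50 derived per Räz et al. method; each compound tested in duplicate, mean of two values.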

[3] = molecular target: Trypanothione reductase (Trypanosoma cruzi) (UniProt P28593); assay: Inhibition of Trypanosoma cruzi trypanothione reductase at 50 uM using 100 uM trypanothione disulfide as substrate by spectrophotometric method relative to control
[4] = molecular target: Rhodesain (Trypanosoma brucei rhodesiense) (UniProt Q95PM0); assay: Inhibition of Trypanosoma brucei rhodesiense rhodesain using Cbz-Phe-Arg-AMC as substrate by spectrofluorometric analysis
Chain of Rhodesain (Trypanosoma brucei rhodesiense) (Q95PM0 1-450): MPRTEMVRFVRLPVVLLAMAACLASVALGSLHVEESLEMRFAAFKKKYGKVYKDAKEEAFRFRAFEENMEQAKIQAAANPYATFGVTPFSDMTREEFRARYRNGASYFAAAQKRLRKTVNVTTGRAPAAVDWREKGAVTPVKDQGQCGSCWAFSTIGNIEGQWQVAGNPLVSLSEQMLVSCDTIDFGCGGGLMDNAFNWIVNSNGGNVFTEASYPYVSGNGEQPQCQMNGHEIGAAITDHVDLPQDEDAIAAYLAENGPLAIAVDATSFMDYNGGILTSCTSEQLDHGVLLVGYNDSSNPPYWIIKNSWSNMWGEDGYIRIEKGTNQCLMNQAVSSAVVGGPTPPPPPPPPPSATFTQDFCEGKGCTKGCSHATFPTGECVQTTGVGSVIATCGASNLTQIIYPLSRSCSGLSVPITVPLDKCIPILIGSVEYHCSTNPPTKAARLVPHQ

[5] = molecular target: Trypanothione reductase (Trypanosoma cruzi) (UniProt P28593); assay: Inhibition of Trypanosoma cruzi trypanothione reductase at 2 uM using 40 uM trypanothione disulfide as substrate by spectrophotometric method relative to control; method in brief: as §1
[6] = test system: Trypanosoma brucei brucei; assay: Antitrypanosomal activity against Trypanosoma brucei brucei TC221 after 48 hrs by alamar blue assay; assay type: functional; conditions: TC221, 48 h; method in brief: as §2
Rhodesain = Rhodesain (Trypanosoma brucei rhodesiense, UniProt Q95PM0); assay: Inhibition of Trypanosoma brucei rhodesiense rhodesain using Cbz-Phe-Arg-AMC as substrate measured for 10 mins by spectrofluorometric analysis
Chain of Rhodesain (Q95PM0 whole entry): as the sequence (Q95PM0 1-450) above

Leishmania infantum = assay: Antileishmanial activity against Leishmania infantum; assay type: functional
[7] = molecular target: Trypanothione reductase (Trypanosoma cruzi) (UniProt P28593); assay: Inhibition of Trypanosoma cruzi trypanothione reductase at 2 uM using 100 uM trypanothione disulfide as substrate by spectrophotometric method relative to control; method in brief: as §1
[8] = molecular target: Trypanothione reductase (Trypanosoma cruzi) (UniProt P28593); assay: Inhibition of Trypanosoma cruzi trypanothione reductase at 5 uM using 40 uM trypanothione disulfide as substrate by spectrophotometric method relative to control; method in brief: as §1
[9] = molecular target: Rhodesain (Trypanosoma brucei rhodesiense) (UniProt Q95PM0); assay: Inhibition of Trypanosoma brucei rhodesiense rhodesain at 20 uM using Cbz-Phe-Arg-AMC as substrate measured for 5 mins by spectrofluorometric analysis relative to control
Method in brief: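 Rhodesain in 50 mM sodium acetate pH 5.5 with 5 mM DTT, 5 mM EDTA, 200 mM NaCl; inhibitor 20 µM, substrate Cbz-Phe-Arg-AMC; AMC fluorescence (ex 380/em 460 nm) followed 5 min; activity from slopes of fluorescence vs time versus DMSO control; run in duplicate.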

[10] = molecular target: Rhodesain (Trypanosoma brucei rhodesiense) (UniProt Q95PM0); assay: Inhibition of Trypanosoma brucei rhodesiense rhodesain assessed as second-order rate constant using Cbz-Phe-Arg-AMC as substrate measured for 10 mins by spectrofluorometric analysis
Trypanosoma brucei [11] = assay: Inhibition of Trypanosoma brucei trypanothione reductase at 5 uM using 100 uM trypanothione disulfide as substrate by spectrophotometric method relative to control
Method in brief: (§3)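 TbTryR (about 2 nM) in 40 mM HEPES, 1 mM EDTA, pH 7.5 with 100 µM NADPH; inhibitor 5 µM from DMSO stock, fixed TS2 at 100 or 40 µM; NADPH consumption followed as absorbance decrease; inhibition relative to DMSO control.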

J774.1 = assay: Cytotoxicity against mouse J774.1 cells after 24 hrs by alamar blue assay; assay type: cell-based; conditions: J774.1, 24 h
[12] = Mixed-type inhibition of Trypanosoma brucei trypanothione reductase assessed as enzyme-substrate complex using varying levels of trypanothione disulfide as substrate by Lineweaver-burk plot analysis
Method in brief: (§4)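 TbTryR kinetics in HEPES/EDTA pH 7.5 with 100 µM NADPH; TS2 varied 20–200 µM at several inhibitor levels, DMSO control; Lineweaver-Burk plots; Ki and Ki' fitted.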

Trypanosoma brucei [13] = assay: Inhibition of Trypanosoma brucei trypanothione reductase at 5 uM using 40 uM trypanothione disulfide as substrate by spectrophotometric method relative to control; method in brief: as §3
[14] = Inhibition of trypanothione reductase
[15] = Selectivity index, ratio of IC50 for mouse J774.1 cells to IC50 for Trypanosoma brucei brucei TC221 measured after 48 hrs; assay type: toxicity; conditions: J774.1 cells (versus Trypanosoma brucei brucei TC221), read-out: Ratio IC50
Method in brief: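 Selectivity index computed as IC50 (J774.1 macrophages, alamarBlue) divided by IC50 (T. b. brucei TC221, alamarBlue); duplicate determinations, means used.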

[16] = Mixed-type inhibition of Trypanosoma brucei trypanothione reductase assessed as enzyme-substrate-inhibitor complex using varying levels of trypanothione disulfide as substrate by Lineweaver-burk plot analysis; method in brief: as §4
[17] = Stability of the compound; assay type: physicochemical

Chain of Trypanothione reductase (Trypanosoma cruzi) (P28593 whole entry, looked up): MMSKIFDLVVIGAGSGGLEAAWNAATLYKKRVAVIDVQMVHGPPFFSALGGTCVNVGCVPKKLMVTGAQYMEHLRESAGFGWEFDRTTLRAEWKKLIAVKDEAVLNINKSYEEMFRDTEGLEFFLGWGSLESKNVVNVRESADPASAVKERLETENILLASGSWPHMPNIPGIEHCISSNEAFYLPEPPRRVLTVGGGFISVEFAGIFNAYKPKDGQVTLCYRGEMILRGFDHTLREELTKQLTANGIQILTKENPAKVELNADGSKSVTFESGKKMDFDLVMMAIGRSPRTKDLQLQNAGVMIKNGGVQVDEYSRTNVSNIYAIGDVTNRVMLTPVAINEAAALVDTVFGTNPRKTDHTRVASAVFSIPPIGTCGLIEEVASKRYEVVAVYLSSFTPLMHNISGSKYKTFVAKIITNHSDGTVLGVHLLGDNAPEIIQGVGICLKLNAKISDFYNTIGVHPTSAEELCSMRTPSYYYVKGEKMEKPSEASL

| Compound | inhibition [1] [%] | IC50 [2] [nM] | inhibition [3] [%] | inhibition [4] | inhibition [5] [%] | IC50 [6] [nM] | IC50 (Rhodesain) [nM] | Activity (Leishmania infantum) | inhibition [7] [%] | inhibition [8] [%] | inhibition [9] [%] | K [10] [M⁻¹ s⁻¹] | inhibition (Trypanosoma brucei [11]) [%] | IC50 (J774.1) [nM] | Ki [12] [nM] | inhibition (Trypanosoma brucei [13]) [%] | inhibition [14] | selectivity ratio at 48 h [15] | Ki [16] [nM] | Stability [17] |
| --- | --- | --- | --- | --- | --- | --- | --- | --- | --- | --- | --- | --- | --- | --- | --- | --- | --- | --- | --- | --- |
| c1ccc2c(NCCCCCCCCNc3c4c(nc5ccccc35)CCCC4)c3c(nc2c1)CCCC3 | 64.4 to 68.5 | 660 | 100 | Dose-dependent effect | 45 to 46.7 | 400 | 16900 | Active | 28.8 to 32.9 | 73.3 to 78.3 | 87 | – | – | – | – | – | – | – | – | – |
| CN1CCN(C(=O)N[C@@H](Cc2ccccc2)C(=O)N[C@H](/C=C/S(=O)(=O)c2ccccc2)CCc2ccccc2)CC1 | – | – | – | – | – | – | – | – | – | – | – | 500000 | – | – | – | – | – | – | – | – |
| C1=Cc2c(nc3ccccc3c2NCCCCCCCNc2c3c(nc4ccccc24)CCC=C3)CC1 | – | 10 | – | – | – | 10 | – | Active | – | – | – | – | 53 | 1500 | 1200 | 47 | Active | 152 | 12000 | Stable |
| c1ccc2c(NCCCCCCCNc3c4c(nc5ccccc35)CCCC4)c3c(nc2c1)CCCC3 | 51 to 55 | 590 | – | – | 34.4 to 37.8 | 160 | – | Active | 23.2 to 25.8 | 66.4 | 44 | – | 53 | – | – | 66 | – | – | – | – |

Source: ChEMBL document CHEMBL4052757, “Bistacrines as potential antitrypanosomal agents” (Bioorg Med Chem, 2017)
